# In PMC5562219 (Theranostics, 2017):
# Key:
# [1] = system: primary cultured cortical neurons; assay: CCK-8 assay on neuronal cultures; type: cell-based, mouse; conditions: CCK-8, neuronal cultures treated with different dilutions of the probes for 24 h
# [2] = system: MHC-I molecules in ischemic brain; assay: In vivo and ex vivo NIRF imaging in photothrombotic stroke mice; set-up: species or system mouse
# Procedure, shortened: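 Photothrombotic stroke in male C57BL/6 mice (6 weeks old), with brains illuminated 15 min and lesions confirmed by T2 MRI at 24 h. Cy5.5-labelled probe or scrambled control probe given i.v. via tail vein (10 nM, 200 μL PBS pH 7.4). Serial brain NIRF imaging 1–24 h (ex 675 nm, em 695 nm long pass). TBR taken as ischemic/contralateral hemisphere. Brain, heart, spleen, liver, kidney and lung then imaged ex vivo; n=6, mean±SEM.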
substance,measurement,setting,value
K(Cy5.5)ALYNFATM [Cy5.5-H2BP],cytotoxicity to neurons,[1],low cytotoxicity
same,ex vivo NIRF signal intensity in the kidney,"[2]; 24 h after injection of the probe, suggests excretion mainly via the kidney",high signal intensity
same,"target background ratio (TBR), ischemic/contralateral hemisphere","[2]; 24 h after probe administration, compared with Cy5.5-H2CP probe, n=6 per group",significantly enhanced
same,TBR values in brain versus other organs,"[2]; ex vivo NIRF images, brain, heart, liver, spleen, lung, kidney, n=6",significantly higher in the brain than in other organs
same,time of peak NIRF signal intensity post-injection,"[2]; photothrombosis model mice, tail vein injection, 10 nM, 200 μL in PBS pH 7.4",approximately 8 h
